# Calls of active or inactive are those of the source. No cut-off for these calls is given here.
# Columns and labels:
# [1] = system: Rattus norvegicus; test: Anticonvulsant activity in po dosed Sprague-Dawley rat assessed as protection against subcutaneous pentylenetetrazole-induced seizures; type: functional
# In short: (§1)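 Male Sprague–Dawley rats dosed orally (0.5% methylcellulose/water suspension), groups of eight, tested at the previously estimated time of peak effect. Doses varied until at least three points lay in the 10–90% range of protection (MES, scPTZ) or minimal rotarod neurotoxicity. ED50/TD50 with 95% confidence intervals came from regression; PI = TD50/ED50.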
# [2] = system: Rattus norvegicus; test: Anticonvulsant activity in Sprague-Dawley rat assessed as protection against maximal electroshock-induced seizures at 30 mg/kg po after 0.25 hrs; type: functional
# In short: (§2)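 Male Sprague–Dawley rats, four per group, given 30 mg/kg orally as a 0.5% methylcellulose/water suspension. MES protection scored at 0.25, 0.5, 1, 2 and 4 h after dosing, motor impairment checked in parallel; data are the number of the four rats protected.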
# [3] = system: Mus musculus; test: Anticonvulsant activity in ip dosed CF1 albino mouse assessed as dose required to protect against maximal electroshock-induced seizures after 0.5 hrs; type: functional
# In short: (§3)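 Male CF-1 mice; compounds suspended in 0.5% methylcellulose/water and injected ip at 30, 100 and 300 mg/kg. MES, scPTZ (pentylenetetrazole 85 mg/kg sc at the test time) and rotarod neurotoxicity were scored at 0.5 and 4 h. Value is the lowest dose active or toxic in half or more of the animals; signs such as ataxia or tremor were recorded.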
# [4] = system: Mus musculus; test: Anticonvulsant activity in ip dosed CF1 albino mouse assessed as dose required to protect against maximal electroshock-induced seizures after 4 hrs; type: functional; in short: as §3
# [5] = system: Rattus norvegicus; test: Anticonvulsant activity in Sprague-Dawley rat assessed as protection against subcutaneous pentylenetetrazole-induced seizures at 50 mg/kg po after 0.25 hrs; type: functional, organism-based; set-up: dose 50 mg/kg
# In short: (§4)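 Oral fixed dose of 50 mg/kg in male Sprague–Dawley rats (0.5% methylcellulose/water suspension), four rats per group. Pentylenetetrazole 70 mg/kg given sc at each test time (0.25, 0.5, 1, 2, 4 h); protection from clonic seizures counted per four rats, with motor impairment studied in parallel.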
# [6] = system: Mus musculus; test: Anticonvulsant activity in CF1 albino mouse assessed as protection against subcutaneous pentylenetetrazole-induced seizures at 300 mg/kg, ip after 4 hrs; type: functional, organism-based; set-up: dose 300 mg/kg; in short: as §3
# [7] = system: Rattus norvegicus; test: Anticonvulsant activity in po dosed Sprague-Dawley rat assessed as time required to peak protection against seizures; type: functional
# [8] = Neurotoxicity in po dosed Sprague-Dawley rat by rotarod test; type: toxicity, organism-based; settings: in vivo; in short: as §1
# [9] = system: Rattus norvegicus; test: Anticonvulsant activity in Sprague-Dawley rat assessed as protection against subcutaneous pentylenetetrazole-induced seizures at 50 mg/kg po after 0.5 hrs; type: functional; in short: as §4
# [10] = system: Rattus norvegicus; test: Anticonvulsant activity in Sprague-Dawley rat assessed as protection against maximal electroshock-induced seizures at 30 mg/kg po after 0.5 hrs; type: functional; in short: as §2
# [11] = system: Rattus norvegicus; test: Anticonvulsant activity in po dosed Sprague-Dawley rat assessed as protection against maximal electroshock-induced seizures; type: functional; in short: as §1
# [12] = system: Mus musculus; test: Neurotoxicity in CF1 albino mouse at 300 mg/kg, ip after 4 hrs by rotarod test; type: toxicity, organism-based; set-up: dose 300 mg/kg, route intraperitoneal; settings: in vivo; in short: as §3
# [13] = system: Rattus norvegicus; test: Anticonvulsant activity in Sprague-Dawley rat assessed as protection against subcutaneous pentylenetetrazole-induced seizures at 50 mg/kg po after 4 hrs; type: functional; in short: as §4
# [14] = system: Rattus norvegicus; test: Anticonvulsant activity in Sprague-Dawley rat assessed as protection against maximal electroshock-induced seizures at 30 mg/kg po after 4 hrs; type: functional; in short: as §2
# [15] = system: Rattus norvegicus; test: Anticonvulsant activity in Sprague-Dawley rat assessed as protection against subcutaneous pentylenetetrazole-induced seizures at 50 mg/kg po after 2 hrs; type: functional; in short: as §4
# [16] = system: Rattus norvegicus; test: Anticonvulsant activity in Sprague-Dawley rat assessed as protection against maximal electroshock-induced seizures at 30 mg/kg po after 2 hrs; type: functional; in short: as §2
# [17] = system: Mus musculus; test: Anticonvulsant activity in ip dosed CF1 albino mouse assessed as dose required to protect against subcutaneous pentylenetetrazole-induced seizures after 0.5 hrs; type: functional; in short: as §3
# [18] = system: Rattus norvegicus; test: Anticonvulsant activity in Sprague-Dawley rat assessed as protection against subcutaneous pentylenetetrazole-induced seizures at 50 mg/kg po after 1 hr; type: functional; in short: as §4
# [19] = system: Rattus norvegicus; test: Anticonvulsant activity in Sprague-Dawley rat assessed as protection against maximal electroshock-induced seizures at 30 mg/kg po after 1 hr; type: functional; in short: as §2
# [20] = system: Mus musculus; test: Neurotoxicity in CF1 albino mouse assessed as unable to grasp rotarod at 300 mg/kg, ip after 4 hrs by rotarod test; type: toxicity, organism-based; set-up: dose 300 mg/kg, route intraperitoneal; settings: in vivo; in short: as §3
# [21] = system: Mus musculus; test: Neurotoxicity in CF1 albino mouse assessed as ataxia at 300 mg/kg, ip after 4 hrs by rotarod test; type: toxicity, organism-based; set-up: dose 300 mg/kg, route intraperitoneal; settings: in vivo; in short: as §3
# [22] = system: Mus musculus; test: Neurotoxicity in CF1 albino mouse assessed as tremors at 300 mg/kg, ip after 4 hrs by rotarod test; type: toxicity, organism-based; set-up: dose 300 mg/kg, route intraperitoneal; settings: in vivo; in short: as §3
# [23] = system: Mus musculus; test: Anticonvulsant activity in CF1 albino mouse assessed as protection against subcutaneous pentylenetetrazole-induced seizures at 300 mg/kg, ip after 0.5 hrs; type: functional, organism-based; set-up: dose 300 mg/kg; in short: as §3
# [24] = system: Mus musculus; test: Anticonvulsant activity in CF1 albino mouse assessed as protection against maximal electroshock-induced seizures at 300 mg/kg, ip after 0.5 hrs; type: functional, organism-based; set-up: dose 300 mg/kg; in short: as §3
# [25] = system: Mus musculus; test: Neurotoxicity in CF1 albino mouse assessed as muscle spasms at 300 mg/kg, ip after 4 hrs by rotarod test; type: toxicity, organism-based, Muscle tissue; set-up: dose 300 mg/kg, route intraperitoneal; settings: in vivo; in short: as §3
# [26] = system: Mus musculus; test: Neurotoxicity in CF1 albino mouse assessed as mortality at 300 mg/kg, ip after 4 hrs by rotarod test; type: toxicity, organism-based; set-up: dose 300 mg/kg, route intraperitoneal; settings: in vivo
# In short: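 Male CF-1 albino mice, groups of eight, were given the compound ip as a suspension in 0.5% methylcellulose/water at 30, 100 and 300 mg/kg. Rotarod testing at 0.5 and 4 h scored inability to keep balance on the rod. The value is the lowest dose causing toxicity in half or more animals, with response comments such as death.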
Compound,Activity [2] [%],Activity [3] [mg/kg],Activity [4] [mg/kg],Activity [6],Activity [10] [%],Activity [12],Activity [14] [%],Activity [16] [%],Activity [19] [%],Activity [23],further results
O=C1CC2(CCc3ccccc3C2)C(=O)N1CN1CCOCC1 (stereo not drawn),50,100,300,inactive,25,Non-toxic,50,25,25,,ED50 [1]: > 150 mg/kg; Activity [5]: inactive; Time [7]: 0.5 h; TD50 [8]: > 500 mg/kg; Activity [9]: 25%; ED50 [11]: > 160 mg/kg; Activity [13]: 25%; Activity [15]: 25%; Activity [17]: 100 mg/kg; Activity [18]: 25%; Activity [20]: Non-toxic
O=C1NC2(CCc3ccccc3C2)C(=O)N1CN1CCN(c2ccccc2F)CC1 (stereo not drawn),,,100,inactive,,,,,,inactive,Activity [21]: Non-toxic; Activity [22]: Non-toxic; Activity [24]: inactive; Activity [25]: Non-toxic
O=C1NC2(CCc3ccccc3C2)C(=O)N1CN1CCN(Cc2ccccc2)CC1 (stereo not drawn),25,100,100,inactive,50,Non-toxic,50,50,75,inactive,Activity [26]: Non-toxic
